Measurements published in ChEMBL document CHEMBL1158568, “In silico directed chemical probing of the adenosine receptor family” (Bioorg Med Chem, 2010).

Assays:
Adenosine receptor A2a [1] = molecular target: T1, Adenosine receptor A2a (Homo sapiens, UniProt P29274); assay: Displacement of [3H]ZM241385 from human adenosine A2A receptor expressed in human HeLa cells at 10 uM after 30 mins by beta scintillation counting; assay type: cell-based
Method in brief: (§1)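 Membranes from HeLa-A2A cells, 10 lg protein, in 50 mM Tris–HCl, 1 mM EDTA, 10 mM MgCl2, 2 UI/mL adenosine deaminase, pH 7.4; 3 nM [3H]ZM241385, 30 min at 25 °C, duplicates. 50 µM NECA defined non-specific binding. Single 10 µM point or six concentrations 10 nM–100 µM; Ki by Cheng–Prusoff.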

[2] = molecular target: T2, Adenosine receptor A1 (Homo sapiens) (UniProt P30542); assay: Displacement of [3H]DPCPX from human adenosine A1 receptor expressed in CHO cells at 10 uM after 60 mins by beta scintillation counting; assay type: cell-based
T2 sequence (whole entry): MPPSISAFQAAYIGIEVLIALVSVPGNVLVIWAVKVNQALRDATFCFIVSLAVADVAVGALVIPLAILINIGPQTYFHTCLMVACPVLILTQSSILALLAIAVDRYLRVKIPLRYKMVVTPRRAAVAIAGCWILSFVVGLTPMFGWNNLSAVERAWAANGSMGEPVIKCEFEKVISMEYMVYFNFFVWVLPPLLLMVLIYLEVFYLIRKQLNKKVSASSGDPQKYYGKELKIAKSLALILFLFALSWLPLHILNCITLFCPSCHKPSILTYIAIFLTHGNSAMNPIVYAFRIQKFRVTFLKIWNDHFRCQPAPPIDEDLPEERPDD
Method in brief: (§2)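 Membranes of CHO-A1 cells (15 lg protein) in 20 mM Hepes, 100 mM NaCl, 10 mM MgCl2, 2 units/ml adenosine deaminase, pH 7.4, with 2 nM [3H]DPCPX; 60 min at 25 °C, duplicates. Non-specific binding with 10 µM (R)-PIA. Filtration, scintillation counting. Single point at 10 µM or six concentrations 10 nM–100 µM; Ki by Cheng–Prusoff.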

[3] = molecular target: T3, Adenosine receptor A3 (Homo sapiens) (UniProt P0DMS8); assay: Displacement of [3H]NECA from human adenosine A3 receptor expressed in human HeLa cells at 10 uM after 180 mins by beta scintillation counting; assay type: cell-based
T3 sequence (whole entry): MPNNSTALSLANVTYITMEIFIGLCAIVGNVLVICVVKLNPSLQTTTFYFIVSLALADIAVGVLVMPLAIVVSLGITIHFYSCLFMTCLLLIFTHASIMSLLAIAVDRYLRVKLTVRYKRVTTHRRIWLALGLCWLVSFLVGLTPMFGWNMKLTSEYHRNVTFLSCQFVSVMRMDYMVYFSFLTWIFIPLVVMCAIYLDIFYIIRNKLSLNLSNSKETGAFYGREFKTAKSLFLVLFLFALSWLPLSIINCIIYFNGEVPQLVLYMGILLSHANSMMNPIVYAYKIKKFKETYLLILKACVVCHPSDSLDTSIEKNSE
Method in brief: (§3)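 HeLa-A3 membranes (90 lg protein) in 50 mM Tris–HCl, 1 mM EDTA, 5 mM MgCl2, 2 UI/mL adenosine deaminase, pH 7.4; 30 nM [3H]NECA, 180 min at 25 °C, triplicates, GF/B filtration. Non-specific with 100 µM (R)-PIA. Tested at 10 µM or six concentrations 10 nM–100 µM; Ki by Cheng–Prusoff.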

[4] = molecular target: T4, Adenosine receptor A2b (Homo sapiens) (UniProt P29275); assay: Displacement of [3H]DPCPX from human adenosine A2B receptor expressed in HEK293 cells at 10 uM after 30 mins by beta scintillation counting; assay type: cell-based
T4 sequence (whole entry): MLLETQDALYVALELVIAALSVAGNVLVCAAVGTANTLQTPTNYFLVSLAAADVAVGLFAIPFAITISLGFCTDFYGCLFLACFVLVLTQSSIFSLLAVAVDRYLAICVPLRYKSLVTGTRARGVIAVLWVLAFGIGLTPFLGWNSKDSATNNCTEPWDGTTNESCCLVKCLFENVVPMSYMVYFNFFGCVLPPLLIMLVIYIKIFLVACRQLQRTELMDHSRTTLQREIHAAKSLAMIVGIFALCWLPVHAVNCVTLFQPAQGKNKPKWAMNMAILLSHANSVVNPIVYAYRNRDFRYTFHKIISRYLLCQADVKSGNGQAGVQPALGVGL

Adenosine receptor A1 [5] = molecular target: T5, Adenosine receptor A1 (Homo sapiens, UniProt P30542); assay: Antagonist activity at human adenosine A1 receptor expressed in forskolin-stimulated CHO cells assessed as inhibition of […]-induced decrease in cAMP level pre-incubated for 15 mins by enzyme immunoassay; assay type: functional, cell-based
T5 sequence (P30542 whole entry): T2 sequence (whole entry)
Method in brief: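 CHO-A1 cells, 20,000/well, grown in EMEM F-12 with 10% FCS; washed, pre-incubated 15 min at 37 °C with 20 µM rolipram plus test compound, then 0.1 µM NECA 15 min and 3 µM forskolin 3 min. Intracellular cAMP read by enzyme immunoassay at 450 nm; pKB from IC50 by Leff–Dougall equation.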

[6] = molecular target: Histamine H1 receptor (Homo sapiens) (UniProt P35367); assay: Displacement of [3H]pyrilamine from human histamine H1 receptor expressed in CHO cells at 10 uM after 60 mins by beta scintillation counting; assay type: cell-based
Sequence of Histamine H1 receptor (Homo sapiens) (P35367 whole entry): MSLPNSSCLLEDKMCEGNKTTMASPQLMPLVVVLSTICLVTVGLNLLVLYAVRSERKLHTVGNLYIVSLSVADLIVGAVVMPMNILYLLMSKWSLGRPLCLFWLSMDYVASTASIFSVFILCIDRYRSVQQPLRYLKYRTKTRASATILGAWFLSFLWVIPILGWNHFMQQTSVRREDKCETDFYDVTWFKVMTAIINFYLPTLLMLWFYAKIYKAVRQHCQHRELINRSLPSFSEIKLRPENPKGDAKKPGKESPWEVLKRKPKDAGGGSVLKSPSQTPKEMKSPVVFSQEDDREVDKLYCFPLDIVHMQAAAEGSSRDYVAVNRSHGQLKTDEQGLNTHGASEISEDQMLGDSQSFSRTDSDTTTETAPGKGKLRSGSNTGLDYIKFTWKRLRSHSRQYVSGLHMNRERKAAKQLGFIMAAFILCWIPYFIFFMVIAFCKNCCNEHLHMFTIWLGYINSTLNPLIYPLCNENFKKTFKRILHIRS
Method in brief: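 CHO-H1 membranes (1 lg protein) in 50 mM Tris–HCl pH 7.4 with 2 nM [3H]pyrilamine and compound at 10 µM; 60 min at 27 °C, duplicates. 10 µM triprolidine for non-specific binding; GF/C filtration, scintillation counting.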

[7] = molecular target: 5-hydroxytryptamine receptor 7 (Homo sapiens) (UniProt P34969); assay: Displacement of [3H]SB269970 from human 5HT7 receptor expressed in HEK293 cells at 10 uM after 60 mins by beta scintillation counting; assay type: cell-based
Sequence of 5-hydroxytryptamine receptor 7 (Homo sapiens) (P34969 whole entry): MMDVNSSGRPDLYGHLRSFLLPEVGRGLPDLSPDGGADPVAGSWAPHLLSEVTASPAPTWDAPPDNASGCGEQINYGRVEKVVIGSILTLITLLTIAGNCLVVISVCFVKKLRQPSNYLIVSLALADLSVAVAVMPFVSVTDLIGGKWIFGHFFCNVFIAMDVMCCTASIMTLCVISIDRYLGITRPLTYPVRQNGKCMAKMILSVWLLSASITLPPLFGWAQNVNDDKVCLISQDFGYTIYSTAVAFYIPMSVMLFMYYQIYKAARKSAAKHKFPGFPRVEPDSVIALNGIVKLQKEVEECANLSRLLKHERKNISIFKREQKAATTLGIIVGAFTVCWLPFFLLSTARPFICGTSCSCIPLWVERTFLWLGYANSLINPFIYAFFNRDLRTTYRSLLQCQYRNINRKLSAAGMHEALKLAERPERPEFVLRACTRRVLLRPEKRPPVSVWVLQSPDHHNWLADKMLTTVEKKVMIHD
Method in brief: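 HEK-293-5-HT7 membranes (5 lg protein) in 50 mM Tris–HCl, 4 mM CaCl2, 1 mM ascorbic acid, 0.1 mM pargyline, pH 7.4; 2 nM [3H]SB269970, compound at 10 µM, 60 min at 37 °C, duplicates. Non-specific defined with 25 µM clozapine.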

Adenosine receptor A1 [8] = molecular target: T5, Adenosine receptor A1; assay: Displacement of [3H]DPCPX from human adenosine A1 receptor expressed in CHO cells after 60 mins by beta scintillation counting; assay type: cell-based; method in brief: as §2
[9] = molecular target: T6, Alpha-2A adrenergic receptor (Homo sapiens) (UniProt P08913); assay: Displacement of [3H]MK912 from human adrenergic alpha2A receptor expressed in CHO cells at 10 uM after 30 mins by beta scintillation counting; assay type: cell-based
T6 sequence (whole entry): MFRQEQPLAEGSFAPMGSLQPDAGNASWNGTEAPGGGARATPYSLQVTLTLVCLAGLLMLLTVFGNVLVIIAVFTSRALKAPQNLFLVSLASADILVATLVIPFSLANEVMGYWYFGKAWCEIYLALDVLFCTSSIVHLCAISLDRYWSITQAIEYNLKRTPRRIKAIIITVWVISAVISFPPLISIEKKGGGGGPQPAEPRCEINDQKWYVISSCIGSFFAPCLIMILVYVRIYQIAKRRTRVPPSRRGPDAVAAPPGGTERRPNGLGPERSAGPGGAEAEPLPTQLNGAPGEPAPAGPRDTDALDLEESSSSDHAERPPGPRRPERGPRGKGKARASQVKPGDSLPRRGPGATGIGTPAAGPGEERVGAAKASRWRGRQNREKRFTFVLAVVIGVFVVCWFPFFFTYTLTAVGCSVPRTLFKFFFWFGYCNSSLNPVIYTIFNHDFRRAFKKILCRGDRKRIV
Method in brief: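 CHO-a2A membranes (25 lg protein) in 25 mM Na2PO4, pH 7.4, with 0.37 nM [3H]MK-912 and compound at 10 µM; 30 min at 25 °C, duplicates. Non-specific binding with 100 µM norepinephrine; filtration and scintillation counting.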

Adenosine receptor A2b [10] = molecular target: T7, Adenosine receptor A2b (Homo sapiens, UniProt P29275); assay: Displacement of [3H]DPCPX from human adenosine A2B receptor expressed in HEK293 cells after 30 mins by beta scintillation counting; assay type: cell-based
T7 sequence (P29275 whole entry): T4 sequence (whole entry)

Adenosine receptor A2b [11] = molecular target: T7, Adenosine receptor A2b; assay: Antagonist activity at human adenosine A2B receptor expressed in HEK293 cells assessed as inhibition of […]-induced cAMP accumulation pre-incubated for 15 mins by enzyme immunoassay; assay type: functional, cell-based
Method in brief: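 HEK-293 A2B cells seeded 10,000/well in EMEM F-12 with 10% FCS; 15 min pre-incubation at 37 °C with 30 µM rolipram and test compound, followed by 10 µM NECA for 15 min. Enzyme-immunoassay readout of intracellular cAMP at 450 nm; pKB by Leff–Dougall equation.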

Adenosine receptor A3 [12] = molecular target: T8, Adenosine receptor A3 (Homo sapiens, UniProt P0DMS8); assay: Antagonist activity at human adenosine A3 receptor expressed in forskolin-stimulated CHO cells assessed as inhibition of […]-induced decrease in cAMP level pre-incubated for 15 mins by enzyme immunoassay; assay type: functional, cell-based
T8 sequence (P0DMS8 whole entry): T3 sequence (whole entry)
Method in brief: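 Using CHO-A3 cells (20,000/well, DMEM F-12, 10% FCS), test compound plus 30 µM rolipram pre-incubated 15 min at 37 °C; 1 µM NECA added 15 min, then 10 µM forskolin 3 min. cAMP by enzyme immunoassay at 450 nm; pKB by Leff–Dougall equation.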

Adenosine receptor A3 [13] = molecular target: T8, Adenosine receptor A3; assay: Displacement of [3H]NECA from human adenosine A3 receptor expressed in human HeLa cells after 180 mins by beta scintillation counting; assay type: cell-based; method in brief: as §3
Adenosine receptor A2a [14] = molecular target: T1, Adenosine receptor A2a; assay: Displacement of [3H]ZM241385 from human adenosine A2A receptor expressed in human HeLa cells after 30 mins by beta scintillation counting; assay type: cell-based; method in brief: as §1
Adenosine receptor A2a [15] = molecular target: T1, Adenosine receptor A2a; assay: Antagonist activity at human adenosine A2A receptor expressed in CHO cells assessed as inhibition of […]-induced cAMP accumulation pre-incubated for 15 mins by enzyme immunoassay; assay type: functional, cell-based
Method in brief: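 CHO-A2A cells, 10,000/well, in DMEM F-12 with 10% FCS; pre-incubated 15 min at 37 °C with 30 µM rolipram and test compound, then stimulated with 1 µM NECA for 15 min. cAMP measured by enzyme immunoassay at 450 nm; antagonist pKB derived from IC50 via Leff–Dougall equation.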

T1 sequence (P29274 whole entry): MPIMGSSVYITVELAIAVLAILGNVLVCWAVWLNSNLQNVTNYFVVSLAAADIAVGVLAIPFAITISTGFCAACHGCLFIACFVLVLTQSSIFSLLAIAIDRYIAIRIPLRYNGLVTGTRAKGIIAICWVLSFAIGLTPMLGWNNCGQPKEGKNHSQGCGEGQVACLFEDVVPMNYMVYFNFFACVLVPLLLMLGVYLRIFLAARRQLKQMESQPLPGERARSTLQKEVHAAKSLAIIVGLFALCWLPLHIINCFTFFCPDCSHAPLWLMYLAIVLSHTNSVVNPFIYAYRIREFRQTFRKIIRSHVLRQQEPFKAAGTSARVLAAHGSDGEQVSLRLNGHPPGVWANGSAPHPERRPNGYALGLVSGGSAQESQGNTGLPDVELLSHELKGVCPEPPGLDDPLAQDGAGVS

Row | SMILES | inhibition (Adenosine receptor A2a [1]) [%] | inhibition [2] [%] | inhibition [3] [%] | inhibition [4] [%] | also measured
1 | CCO/C(C)=N/c1c(C#N)ncn1Cc1ccccc1 | 9.8 | 1.2 | 28 | 9.9 | –
2 | C=CCOc1cccc(-c2nc(O)c3c4ccccc4c(=O)n(CC)n23)c1 | 10.9 | 87.3 | 39 | 5 | pKb (Adenosine receptor A1 [5]): 6.8; Activity [6]: 42%; Activity [7]: 20%; Ki (Adenosine receptor A1 [8]): 15.8 nM; Activity [9]: 14%
3 | N#Cc1ccc(-c2nc(N3CCCCC3)c3ncn(-c4ccc(F)cc4)c3n2)cc1 | 0.4 | 0.8 | 15.1 | 6.9 | –
4 | COc1cn(-c2ccccc2)nc1C(=O)Nc1ccc(C)cn1 | 59.6 | 51.9 | – | – | –
5 | CCO/C=N/c1c(C#N)ncn1Cc1ccccc1 | 15.2 | 9.8 | 1.9 | 2 | –
6 | Cc1cc(NC(=O)C2=C3N=C(c4cccs4)C=C(C(F)(F)F)N3NC2)no1 | 63 | 79 | – | – | –
7 | CN1N=C(C(=O)Nc2ccc(Cl)cn2)C2COc3ccccc3C21 (stereo not given) | 13.3 | 8 | – | – | –
8 | COc1ccc(-c2nc(N3CCOCC3)c3ncn(-c4ccc(F)cc4)c3n2)cc1 | 5 | 18.8 | 31.8 | 3 | –
9 | OC1=NCC2C(C=NN2Cc2ccccc2)C(c2ccc(Br)cc2)S1 (stereo not given) | 8.1 | 18.8 | – | – | –
10 | N=C1c2c(C(N)=O)nc(-c3ccccc3O)n2CN1c1ccc(O)cc1 | 15.2 | 26.8 | 26.1 | 55.4 | Ki (Adenosine receptor A2b [10]): 1580 nM; Activity [6]: 17%; pKb (Adenosine receptor A2b [11]): 5.7; Activity [7]: 11%; Activity [9]: 28%
11 | NC(=O)c1nc(-c2cccc(O)c2)nc2c1ncn2-c1ccccc1 | 4.5 | 25.5 | 23.1 | 0.5 | –
12 | O=C(Nc1ccco1)c1nc2nc(-c3cccs3)cc(C(F)(F)F)c2s1 | 70.5 | 60.7 | – | – | –
13 | Cc1ccc(-n2cnc3c(N4CCSCC4)nc(-c4ccc(C#N)cc4)nc32)cc1 | 14.3 | 6.8 | 1.9 | 4.3 | –
14 | Cc1ccc(-c2ncc3[nH]c(=O)n(Cc4ccccc4)c3n2)cc1 | 20 | 37.5 | 71.1 | 2.6 | Activity [6]: 17%; pKb (Adenosine receptor A3 [12]): 6.3; Activity [7]: 1%; Ki (Adenosine receptor A3 [13]): 316 nM; Activity [9]: 18%
15 | O=C(/N=C1\c2ccccc2CN1c1ncccn1)Nc1ccccc1 | 6.7 | 38.5 | – | – | –
16 | Cc1ccc(-c2nc(C(=O)Nc3ccccn3)c3n2CCCCC3)cc1 | 68.9 | 38.9 | – | 19 | Activity [6]: 39%; Ki (Adenosine receptor A2a [14]): 2510 nM; Activity [7]: 18%; Ki (Adenosine receptor A3 [13]): 3160 nM; Activity [9]: 12%; pKb (Adenosine receptor A2a [15]): 5.1
17 | NC(=O)c1nc(-c2ccccc2O)nc2c1ncn2Cc1ccccc1 | 22.9 | 11.1 | 10.9 | 9.5 | –
18 | Cc1ccc(-n2cnc3c(N4CCOCC4)nc(-c4ccc(C#N)cc4)nc32)cc1 | 6.1 | 7.6 | 3 | 6.8 | –
